Our source for the Km and IC50 values is ChEMBL document CHEMBL1135118, “Aromatic farnesyl diphosphate analogues: vinyl triflate-mediated synthesis and preliminary enzymatic evaluation” (Bioorg Med Chem Lett, 2002).

Type in all cases: protein-complex assay
Data set [1] deals with C/C(=C\COP(=O)(O)OP(=O)(O)O)CCc1ccc(-c2ccccc2)cc1. Briefly: Binding affinity for Farnesyltransferase. The essentials: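 Continuous fluorimetric farnesylation assay with purified recombinant mammalian FTase and dansyl-GCVLS peptide as cosubstrate. FPP analogue or E,E-FPP supplied as a varied substrate in 52 mM Tris–HCl pH 7.0 with 5.8 mM DTT, MgCl₂, ZnCl₂ and 0.4% n-dodecyl-β-D-maltoside. Reaction started with enzyme; fluorescence (ex 350/em 486 nm) recorded for 300 s at 30 °C. Initial fluorescence rates were converted to velocities for Km.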

The target of data set [2] is T1, Protein farnesyltransferase (Homo sapiens, UniProt P49354+P49356). Put plainly: Inhibitory activity against mammalian protein-Farnesyltransferase. The essentials:
(§1)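 Inhibition read in the continuous fluorescence assay with recombinant mammalian FTase and dansyl-GCVLS peptide at 30 °C for 300 s (ex 350/em 486 nm). Tris–HCl pH 7.0 buffer held DTT, MgCl₂, ZnCl₂ and 0.4% dodecyl maltoside. E,E-FPP was fixed while analogue amounts varied; farnesylation rate was measured for each.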

The target in data set [3] is T1, Protein farnesyltransferase. Put plainly: Inhibitory activity against mammalian protein-farnesyltransferase. The essentials: as §1
For data set [4] the target is unchanged. Put plainly: Inhibitory activity against mammalian protein-Farnesyltransferase at 10 uM.

Where only a bound is given, the exact number is not on record here.

By Km is commonly meant the substrate concentration at which the rate is half of its maximum. Take “Protein farnesyltransferase (Homo sapiens) (from UniProt P49354+P49356)”: the Km in data set [1] was 0.8 µM.
What is called IC50 is the concentration that inhibits the measured activity by half. A high value points to a need for much substance. As for `C/C(=C\COP(=O)(O)OP(=O)(O)O)CCc1ccc2ccccc2c1`, half-maximal inhibition in data set [2] (IC50) was put at 5.4 µM.
Turning to `C/C(=C\COP(=O)(O)OP(=O)(O)O)COCc1ccc(C(=O)c2ccccc2)cc1`, in data set [3], the midpoint of inhibition, the IC50, lay at 2.3 µM.
For `C/C(=C\COP(=O)(O)OP(=O)(O)O)CCc1ccccc1-c1ccccc1`, the concentration for half-maximal inhibition (IC50) in data set [4] was more than 10 µM.
